Test results as given in ChEMBL document CHEMBL1125618, “Studies on (H(+)-K+)-ATPase inhibitors of gastric acid secretion. Prodrugs of 2-[(2-pyridinylmethyl)sulfinyl]benzimidazole proton-pump inhibitors” (J Med Chem, 1991).
Calls of active or inactive are those of the source. The rule behind the calls is not given here.

Key:
[1] = tested on: Potassium-transporting ATPase (Rattus norvegicus); assay: Activity was evaluated by measuring the inhibition of isolated rat H+/K+ ATPase at 10 mg/kg; Inactive
[2] = target: Potassium-transporting ATPase (Sus scrofa, UniProt P19156); assay: (§1) Activity was evaluated by measuring the inhibition of isolated hog H+/K+ ATPase; assay type: protein-complex assay
Potassium-transporting ATPase (Sus scrofa, UniProt P19156), sequence (P18434 whole entry): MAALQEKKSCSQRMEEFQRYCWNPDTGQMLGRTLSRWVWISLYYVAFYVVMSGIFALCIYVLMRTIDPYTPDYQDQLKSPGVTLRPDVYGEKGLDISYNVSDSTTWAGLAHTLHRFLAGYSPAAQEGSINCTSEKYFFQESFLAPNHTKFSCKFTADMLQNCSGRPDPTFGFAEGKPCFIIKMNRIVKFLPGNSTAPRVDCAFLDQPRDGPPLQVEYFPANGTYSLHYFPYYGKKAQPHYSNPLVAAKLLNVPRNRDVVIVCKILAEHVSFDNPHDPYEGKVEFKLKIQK
Potassium-transporting ATPase (Sus scrofa, UniProt P19156), sequence (P19156 whole entry): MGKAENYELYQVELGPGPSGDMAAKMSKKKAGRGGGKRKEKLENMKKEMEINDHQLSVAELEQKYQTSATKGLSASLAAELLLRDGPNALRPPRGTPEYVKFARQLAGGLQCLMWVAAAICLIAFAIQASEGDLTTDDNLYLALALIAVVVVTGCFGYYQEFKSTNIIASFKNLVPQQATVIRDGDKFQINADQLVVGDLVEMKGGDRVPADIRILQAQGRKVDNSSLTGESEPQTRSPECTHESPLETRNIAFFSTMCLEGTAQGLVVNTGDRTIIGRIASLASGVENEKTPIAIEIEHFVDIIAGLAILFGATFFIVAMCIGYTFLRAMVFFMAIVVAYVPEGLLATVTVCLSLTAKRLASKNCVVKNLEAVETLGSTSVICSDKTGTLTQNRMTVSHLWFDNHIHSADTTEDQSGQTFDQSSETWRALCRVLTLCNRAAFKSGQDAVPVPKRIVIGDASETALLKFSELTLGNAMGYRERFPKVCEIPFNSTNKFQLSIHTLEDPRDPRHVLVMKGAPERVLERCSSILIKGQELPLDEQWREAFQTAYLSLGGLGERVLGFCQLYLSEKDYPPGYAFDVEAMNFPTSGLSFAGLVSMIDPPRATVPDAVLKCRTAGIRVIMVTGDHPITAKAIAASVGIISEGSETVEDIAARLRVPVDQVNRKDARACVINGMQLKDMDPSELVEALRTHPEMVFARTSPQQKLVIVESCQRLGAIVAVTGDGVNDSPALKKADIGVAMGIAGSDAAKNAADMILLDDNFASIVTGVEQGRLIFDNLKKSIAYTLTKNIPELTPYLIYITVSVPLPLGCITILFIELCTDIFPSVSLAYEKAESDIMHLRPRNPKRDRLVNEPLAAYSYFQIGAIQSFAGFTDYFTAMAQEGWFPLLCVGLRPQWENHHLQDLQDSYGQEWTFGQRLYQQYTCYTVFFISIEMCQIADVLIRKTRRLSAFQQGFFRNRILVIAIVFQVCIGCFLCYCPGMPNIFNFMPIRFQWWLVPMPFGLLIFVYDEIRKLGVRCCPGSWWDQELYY
How it was run: (§2)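 Hog fundic mucosa microsomes. Vesicles (30 μg) preincubated with compound at 37 °C in 40 mM Tris-acetate pH 7.4, 7 mM NH4Cl, with or without KCl. Reaction started with 2 mM ATP (final), run 10 min at 37 °C, stopped with cold TCA plus charcoal. Released inorganic phosphate measured colorimetrically. IC50 from dose-response, mean of triplicates.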

[3] = species: Oryctolagus cuniculus; assay: Antisecretory effect in isolated rabbit gastric glands as measured by aminopyrine uptake; assay type: functional, Stomach
How it was run: (§3)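 Gastric glands from male New Zealand rabbits (1.5-2.0 kg), isolated by collagenase digestion at 37 °C, pH 7.4. Incubated with compound 45 min at 37 °C with vigorous shaking. Pellet and supernatant radioactivity counted by liquid scintillation. ID50 from at least six doses, duplicate at each dose.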

[4] = target: T1, Potassium-transporting ATPase (Rattus norvegicus) (UniProt P09626+P18598); assay: Inhibition of isolated rat H+/K+ ATPase at 10 mg/kg; Inactive; assay type: functional, organism-based; set-up: dose 10 mg/kg
How it was run: (§4)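 Male Sprague-Dawley rats (~230 g), fasted 16 h without food or water in restraining cages. Compound in 1 mL isotonic saline with 25% ethanol, given sc or by gavage. Killed 3 h later. Fundic mucosa pooled from four rats per treatment, homogenized, microsomes isolated at 170000g. K+-stimulated ATPase assayed as for hog enzyme. ED50 from at least five doses, each in triplicate.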

[5] = target: T1, Potassium-transporting ATPase (Rattus norvegicus); assay: Inhibition of isolated rat H+/K+ ATPase.; assay type: protein-complex assay
How it was run: as §4

[6] = target: T1, Potassium-transporting ATPase (Rattus norvegicus); assay: Activity was evaluated by measuring the inhibition of isolated rat H+/K+ ATPase at 10 mg/kg; assay type: organism-based; set-up: dose 10 mg/kg
How it was run: as §4

[7] = target: T1, Potassium-transporting ATPase (Rattus norvegicus); assay: Activity was evaluated by measuring the inhibition of isolated rat H+/K+ ATPase; no effect, 10 mg/kg sc
[8] = species: Oryctolagus cuniculus; assay: Antisecretory effect in isolated rabbit gastric glands as measured by aminopyrine uptake; Inactive, 1E-4M concentration; assay type: functional; conditions: Stomach
How it was run: as §3

[9] = target: T2, Potassium-transporting ATPase (Sus scrofa) (UniProt P18434+P19156); assay: as §1; assay type: protein-complex assay; conditions: concentration not given here
How it was run: as §2

[10] = tested on: Rattus norvegicus; assay: Inhibition of acid secretion was determined by the compound administered subcutaneously in rats; assay type: functional; conditions: sc
How it was run: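 Pylorus-ligated (Shay) rats: female Upjohn or Charles River rats fasted 24 h, water withheld the last 18 h. Compound given once sc. Pylorus ligated under ether, then 10 mL saline sc. Gastric juice acidity titrated with 0.1 M NaOH as output (mequiv/2 or 3 h). Usually 12 controls and 5-6 rats per dose.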

[11] = target: T1, Potassium-transporting ATPase (Rattus norvegicus); assay: Inhibitory activity was evaluated by measuring the inhibition of isolated rat H+/K+ ATPase at a concentration of 10 mg/kg; assay type: organism-based; set-up: dose 10 mg/kg
How it was run: as §4

[12] = species: Oryctolagus cuniculus; assay: Antisecretory effect in isolated rabbit gastric glands as measured by aminopyrine uptake; no effect, 1E-4M concentration; assay type: functional; conditions: Stomach
How it was run: as §3

[13] = target: T1, Potassium-transporting ATPase (Rattus norvegicus); assay: Activity was evaluated by measuring the inhibition of isolated rat H+/K+ ATPase, sc; assay type: protein-complex assay
How it was run: as §4

[14] = target: T3, Potassium-transporting ATPase (Sus scrofa, UniProt P18434+P19156); assay: Activity was evaluated by measuring the inhibition of isolated hog H+/K+ ATPase; No effect; assay type: protein-complex assay
T3 sequence (P18434 whole entry): as the sequence (P18434 whole entry) above
T3 sequence (P19156 whole entry): as the sequence (P19156 whole entry) above
How it was run: as §2

[15] = target: T2, Potassium-transporting ATPase (Sus scrofa); assay: Activity was evaluated by measuring the inhibition of isolated hog H+/K+ ATPase at concentration of 5E-4; assay type: protein-complex assay
How it was run: as §2

[16] = target: T3, Potassium-transporting ATPase; assay: Activity was evaluated by measuring the inhibition of isolated hog H+/K+ ATPase; No effect at 5E-4; assay type: protein-complex assay
How it was run: as §2

[17] = target: T1, Potassium-transporting ATPase (Rattus norvegicus); assay: Activity administered subcutaneously was evaluated by measuring the inhibition of isolated rat H+/K+ ATPase; assay type: protein-complex assay
How it was run: as §4

| Compound | IC50 [2] [µM] | ID50 [3] [M] | ED50 [5] [mg/kg] | also measured |
| --- | --- | --- | --- | --- |
| CC(=O)OCn1c(SCc2nccc3c2CCC[S+]3[O-])nc2ccccc21 (stereo not given) |  |  |  | ED50 [1]: inactive |
| COc1c(C)cnc(C[S+]([O-])c2nc3ccccc3[nH]2)c1C (stereo not given) | 20 | 2e-07 |  |  |
| CCSc1ccnc(C[S+]([O-])c2nc3ccccc3n2CCN2CCCCC2)c1C (stereo not given) | 30 | 2e-05 |  | ED50 [4]: inactive |
| CCSc1ccnc(C[S+]([O-])c2nc3ccccc3n2C(C)OC(C)=O)c1C (stereo in doubt; 19a) |  |  | 2 |  |
| CCSc1ccnc(C[S+]([O-])c2nc3ccccc3n2C(=O)OCc2ccccc2)c1C (stereo not given) | 20 | 1.5e-06 |  | inhibition [6]: 40% |
| COc1c(C)cnc(C[S+]([O-])c2nc3ccccc3n2CCN2CCOCC2)c1C (stereo not given) | 1000 | 7e-05 |  | ED50 [4]: inactive |
| CCSc1ccnc(C[S+]([O-])c2nc3ccccc3n2CSc2ccccc2)c1C (stereo not given) | > 1000 | 8e-06 |  | ED50 [4]: inactive |
| CCSc1ccnc(C[S+]([O-])c2nc3ccccc3n2C(=O)OC(C)(C)C(Cl)(Cl)Cl)c1C (stereo not given) | 10 | 5e-05 |  | ED50 [7]: inactive |
| [O-][N+]1(Cn2c(SCc3ccccn3)nc3ccccc32)CCOCC1 |  |  |  | ED50 [4]: inactive; ID50 [8]: inactive |
| [O-][S+](Cc1ccccn1)c1nc2ccccc2[nH]1 (stereo not given) [TIMOPRAZOLE] |  | 2e-05 | 4 | inhibition [9]: 27%; ED50 [10]: 2.5 mg/kg |
| CC(OC(=O)c1ccccc1)n1c([S+]([O-])Cc2ccccn2)nc2ccccc21 (stereo in doubt; 29b) |  |  |  | inhibition [11]: 35%; ID50 [12]: inactive |
| CCCCCCCCOC(=O)n1c([S+]([O-])Cc2nccc(SCC)c2C)nc2ccccc21 (stereo not given) |  | 1e-05 |  |  |
| CCOC(C)n1c([S+]([O-])Cc2ccccn2)nc2ccccc21 (stereo not given) | 1000 |  |  | ED50 [13]: 5 mg/kg; ID50 ([3]; Stomach): inactive |
| CCSc1ccnc(C[S+]([O-])c2nc3ccccc3n2CSC)c1C (stereo not given) |  | 9e-05 |  | IC50 [14]: Not Active; ED50 [4]: inactive |
| [O-][S+](Cc1ccccn1)c1nc2ccccc2n1CCN1CCOCC1 (stereo not given) |  |  |  | ID50 [8]: inactive |
| CCSc1ccnc(C[S+]([O-])c2nc3ccccc3n2COC)c1C (stereo not given) |  |  |  | ED50 [4]: inactive; ID50 ([3]; Stomach): inactive |
| CCSc1ccnc(C[S+]([O-])c2nc3ccccc3n2C(=O)OCc2ccc([N+](=O)[O-])cc2)c1C (stereo not given) | 20 | 1.5e-06 |  | inhibition [6]: 44% |
| CCOC(=O)n1c([S+]([O-])Cc2nccc(SCC)c2C)nc2ccccc21 (stereo not given) | 20 | 2e-06 |  | inhibition [6]: 61% |
| CCOC(C)n1c([S+]([O-])Cc2ncc(C)c(OC)c2C)nc2ccccc21 (stereo not given) | 1500 | 1e-06 | 1 |  |
| CCSc1ccnc(C[S+]([O-])c2nc3ccccc3n2C(=O)OCCCl)c1C (stereo not given) | 10 | 2e-06 |  | inhibition [6]: 40% |
| CCSc1ccnc(C[S+]([O-])c2nc3ccccc3n2COC(=O)C(C)(C)C)c1C (stereo not given) |  | 5e-06 | 5 | inhibition [15]: 30% |
| COC(=O)CCC(=O)OCn1c([S+]([O-])Cc2ccccn2)nc2ccccc21 (stereo not given) |  | 2e-05 | 7 |  |
| CC(=O)OC(C)n1c([S+]([O-])Cc2ccccn2)nc2ccccc21 (stereo in doubt; 18b) |  |  |  | ID50 [12]: inactive |
| CCCCCCCC(=O)OCn1c([S+]([O-])Cc2ccccn2)nc2ccccc21 (stereo not given) |  | 2e-05 | 9 |  |
| COc1c(C)cnc(C[S+]([O-])c2nc3ccccc3n2COC(C)=O)c1C (stereo not given) | 500 | 2e-07 | 1 |  |
| CC(OC(=O)c1ccccc1)n1c([S+]([O-])Cc2ccccn2)nc2ccccc21 (stereo in doubt; 29a) [listing 1 of 2 here] |  |  |  | inhibition [11]: 27% |

| Compound | IC50 [2] [µM] | ID50 [3] [M] | ED50 [5] [mg/kg] | also measured |
| --- | --- | --- | --- | --- |
| CCSc1ccnc(C[S+]([O-])c2nc3ccccc3n2C(=O)OCC(C)C)c1C (stereo not given) | 5 | 4e-06 | 5 |  |
| CCOC(C)n1c([S+]([O-])Cc2nccc(SCC)c2C)nc2ccccc21 (stereo not given) | 200 | 5e-07 | 1.5 |  |
| Cn1c([S+]([O-])Cc2ccccn2)nc2ccccc21 (stereo not given) |  | 0.001 |  | inhibition [9]: 18%; ED50 [4]: inactive |
| CCSc1ccnc(C[S+]([O-])c2nc3ccccc3n2C(=O)OC(C)C)c1C (stereo not given) |  | 1.5e-05 | 10 |  |
| c1ccc(CSc2nc3ccccc3n2CCN2CCOCC2)nc1 |  |  |  | ED50 [4]: inactive; ID50 [8]: inactive |
| CCSc1ccnc(C[S+]([O-])c2nc3ccccc3[nH]2)c1C (stereo not given) [DISUPRAZOLE] | 20 | 1e-07 | 1 | ED50 [10]: < 1 mg/kg |
| CCSc1ccnc(C[S+]([O-])c2nc3ccccc3n2COCCOC)c1C (stereo not given) |  | 1e-05 |  | ED50 [4]: inactive |
| COc1c(C)cnc(C[S+]([O-])c2nc3ccccc3n2C(C)OC(C)=O)c1C (stereo not given) | 1500 | 4e-07 | < 1 |  |
| CCSc1ccnc(C[S+]([O-])c2nc3ccccc3n2COC(C)=O)c1C (stereo not given) | 400 | 3e-07 | 2 |  |
| CC(=O)OC(C)n1c([S+]([O-])Cc2ccccn2)nc2ccccc21 (stereo in doubt; 18a) |  |  |  | ID50 [12]: inactive |
| CCSc1ccnc(CSc2nc3ccccc3n2CC2CO2)c1C (stereo not given) |  | 8e-05 |  | ED50 [4]: inactive |
| COc1ccc2[nH]c([S+]([O-])Cc3ncc(C)c(OC)c3C)nc2c1 (stereo not given) [OMEPRAZOLE] |  | 2e-07 | 1 | ED50 [10]: < 1 mg/kg |
| CCSc1ccnc(C[S+]([O-])c2nc3ccccc3n2C(C)OC(C)=O)c1C (stereo in doubt; 19b) |  |  | 2 |  |
| CC(OC(=O)C(C)(C)C)n1c([S+]([O-])Cc2ccccn2)nc2ccccc21 (stereo in doubt; 30b) [listing 1 of 2 here] |  |  |  | inhibition [11]: 40% |
| c1ccc(CSc2nc3ccccc3n2CN2CCOCC2)nc1 |  |  |  | ED50 [4]: inactive; ID50 [8]: inactive |
| CC(C)C(=O)OCn1c([S+]([O-])Cc2ccccn2)nc2ccccc21 (stereo not given) |  | 3e-05 | 4 |  |
| CC(C)COC(=O)OCn1c([S+]([O-])Cc2ccccn2)nc2ccccc21 (stereo not given) |  | 2e-05 | 6 |  |
| CC(OC(=O)C(C)(C)C)n1c([S+]([O-])Cc2ccccn2)nc2ccccc21 (stereo in doubt; 30b) [listing 2 of 2 here] |  | 2e-05 |  |  |
| CCSc1ccnc(C[S+]([O-])c2nc3ccccc3n2COC(=O)c2ccccc2)c1C (stereo not given) |  | 1.5e-06 |  | inhibition [11]: 30%; IC50 [16]: Not Active |
| CC(OC(=O)C(C)(C)C)n1c([S+]([O-])Cc2ccccn2)nc2ccccc21 (stereo in doubt; 30a) |  |  |  | inhibition [11]: 32%; ID50 [12]: inactive |
| C=COC(=O)n1c([S+]([O-])Cc2nccc(SCC)c2C)nc2ccccc21 (stereo not given) | 30 | 1.5e-06 | 10 |  |
| CC(=O)OCn1c([S+]([O-])Cc2ccccn2)nc2ccccc21 (stereo not given) | 8 | 0.0001 |  | ED50 [17]: 5 mg/kg |
| CCOCCn1c([S+]([O-])Cc2nccc(SCC)c2C)nc2ccccc21 (stereo not given) | 1000 | 2e-06 |  | ED50 [4]: inactive |
| CCSc1ccnc(C[S+]([O-])c2nc3ccccc3n2C(=O)Oc2ccccc2)c1C (stereo not given) | 20 | 1.5e-06 | 5 |  |
| CC(OC(=O)c1ccccc1)n1c([S+]([O-])Cc2ccccn2)nc2ccccc21 (stereo in doubt; 29a) [listing 2 of 2 here] | 400 | 4e-05 |  |  |
